Assay results reported in ChEMBL document CHEMBL1123348, “Characterization of the neurotoxic potential of m-methoxy-MPTP and the use of its N-ethyl analogue as a means of avoiding exposure to a possible Parkinsonism-causing agent” (J Med Chem, 1986).
“And” between values parts separate entries of the source, which are not always exact repeats. Identical values can stand only once.

Experiments:
Assay type in all cases: functional, organism-based
Mus musculus [1] = assay: Tested for the concentration of HVA in striatum of mouse brain one week after four daily injections at dose of 80 mg/kg; set-up: dose 80 mg/kg
Method in brief: (§1)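 Male CRL/CFW mice received subcutaneous injections daily for 4 days. Animals were killed 7 days after the last dose. Brains were removed rapidly, and striata were dissected, frozen on dry ice and stored at -15 °C until analysis of dopamine, DOPAC and HVA. Values are means ± standard errors for 6 mice/group.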

Mus musculus [2] = assay: Tested for the concentration of DOPAC (dihydroxyphenyl-acetic acid) in striatum of mouse brain one week after four daily injections at dose of 80 mg/kg; set-up: dose 80 mg/kg; method in brief: as §1
Mus musculus [3] = assay: Tested for the concentration of dopamine in striatum of mouse brain one week after four daily injections at 80 mg/kg dose; set-up: dose 80 mg/kg; method in brief: as §1
Mus musculus [4] = assay: Tested for the concentration of DOPAC (dihydroxyphenyl-acetic acid) in striatum of mouse brain one week after four daily injections at dose of 40 mg/kg; set-up: dose 40 mg/kg; method in brief: as §1
Mus musculus [5] = assay: Tested for the concentration of HVA in striatum of mouse brain one week after four daily injections at dose of 40 mg/kg; set-up: dose 40 mg/kg; method in brief: as §1
Mus musculus [6] = assay: Tested for the concentration of dopamine in striatum of mouse brain one week after four daily injections at 40 mg/kg dose; set-up: dose 40 mg/kg; method in brief: as §1
Mus musculus [7] = assay: Tested for the concentration of dopamine in striatum of mouse brain one week after four daily injections at 80 mg/kg of the compound; set-up: dose 80 mg/kg; method in brief: as §1
Mus musculus [8] = assay: Tested for the concentration of DOPAC (dihydroxyphenyl-acetic acid) in striatum of mouse brain one week after four daily injections at dose of 20 mg/kg; set-up: dose 20 mg/kg; method in brief: as §1
Mus musculus [9] = assay: Tested for the concentration of HVA in striatum of mouse brain one week after four daily injections at doses of 20 mg/kg; set-up: dose 20 mg/kg; method in brief: as §1
Mus musculus [10] = assay: Tested for the concentration of DOPAC (dihydroxyphenyl-acetic acid) in striatum of mouse brain one week after four daily injections at a dosage of 80 mg/kg; set-up: dose 80 mg/kg; method in brief: as §1
Mus musculus [11] = assay: Tested for the concentration of HVA in striatum of mouse brain one week after four daily injections at a dosage of 80 mg/kg; set-up: dose 80 mg/kg; method in brief: as §1
Mus musculus [12] = assay: Tested for the concentration of dopamine in striatum of mouse brain one week after four daily injections at 20 mg/kg dose; set-up: dose 20 mg/kg; method in brief: as §1
Mus musculus [13] = assay: Tested for the concentration of HVA in striatum of mouse brain one week after four daily injections at dose of 20 mg/kg; set-up: dose 20 mg/kg; method in brief: as §1

Structure (SMILES) | Concentration (Mus musculus [1]) [nM/g] | Concentration (Mus musculus [2]) [nM/g] | Concentration (Mus musculus [3]) [nM/g] | Concentration (Mus musculus [4]) [nM/g] | Concentration (Mus musculus [5]) [nM/g] | Concentration (Mus musculus [6]) [nM/g] | Concentration (Mus musculus [7]) [nM/g] | Concentration (Mus musculus [8]) | Concentration (Mus musculus [9]) [nM/g] | Concentration (Mus musculus [10]) [nM/g] | Concentration (Mus musculus [11]) [nM/g] | Concentration (Mus musculus [12]) | Concentration (Mus musculus [13]) [nM/g]
COc1cccc(C2=CCN(C)CC2)c1 | 2.97 | 1.38 | 15.9 | 2.93 | 5.66 | 38.1 | 7.9 | 5.09 nM/g | 8.07 | 0.9 | 2.41 | 84.8 nM/g | 
CCN1CC=C(c2cccc(OC)c2)CC1 |  |  |  |  |  |  |  | 4.6 nM/g and 5.55 nM/g | 5.46 |  |  | 62.7 nM/g and 82.1 nM/g | 6.38
